Where a SMILES comes first, the peptide text is derived from it. [ ]: non-standard residue; d: D form.
Columns and labels:
M2 macrophages = type: cell-based; settings: 2 h
M1 macrophages = test: Cell viability during binding study; type: cell-based, murine; settings: 20 min on ice, PI staining; up to 50 µM; Fig. 1B
In short: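 Bone-marrow cells cultured 7 d in RPMI 1640 with 20% horse serum, 1% antibiotic-antimycotic and 20 ng/mL M-CSF, then activated 2 d with 25 ng/mL IFN-γ plus 100 ng/mL LPS. Cells were plated at 50,000/well and given biotinylated peptide in PBS/1% BSA on ice. After washing they were given streptavidin-FITC for 15 min on ice. Dead cells were scored by PI flow cytometry. Triplicates, three independent experiments.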

macrophages = test: M2pep sequence specificity of macrophage toxicity; type: cell-based, murine; settings: peptides partially dimerized in solution; Fig. S3, linkers Fig. S4

Row | Molecule | macrophage toxicity (macrophages) | also measured
1 | CC(C)C[C@@H](NC(=O)[C@@H](CCCCN)NC(=O)[C@H](CO)NC(=O)CNC(=O)CNC(=O)CNC(=O)[C@H](Cc1ccc(O)cc1)NC(=O)[C@H](Cc1c[nH]c2ccccc12)NC(=O)[C@H](Cc1c[nH]c2ccccc12)NC(=O)[C@H](CCCCN)NC(=O)[C@@H](NC(=O)CNC(=O)[C@H](Cc1c[nH]c2ccccc12)NC(=O)[C@@H]1CCCN1C(=O)[C@H](CC(=O)O)NC(=O)[C@H](CCC(N)=O)NC(=O)[C@H](CCC(=O)O)NC(=O)[C@@H](N)Cc1ccc(O)cc1)C(C)C)C(=O)N[C@H](C)C(=O)N[C@H](CCCCN)C(=O)N[C@H](CC(C)C)C(=O)N[C@H](C)C(=O)N[C@H](CCCCN)C(=O)N[C@H](CCCCN)C(=O)N[C@H](CC(C)C)C(=O)N[C@H](C)C(=O)N[C@H](CCCCN)C(=O)N[C@H](CC(C)C)C(=O)N[C@H](C)C(=O)N[C@H](CCCCN)C(N)=O [M2pepKLA] (H-YEQDPWGVKWWYGGGS[dK][dL][dA][dK][dL][dA][dK][dK][dL][dA][dK][dL][dA][dK]-NH2) | – | EC50 (M2 macrophages): 4.29 µM
2 | YEQDPWGVKWWYGGGSKKKBiotin [M2pepBiotin] | – | toxicity to M1 macrophages during binding study (M1 macrophages): no toxicity to either cell type
3 | WEDYQWPVYKGWGGGSKKKC [scrambled M2pepKKKC, reference compound] | toxicity was only observed in the M2pepKKKC-treated samples | –
4 | YEQDPWGVKWWYGGGSKKKC [M2pepKKKC] | toxicity was only observed in the M2pepKKKC-treated samples | –
